High-throughput results as filed in PubChem BioAssay.
The list is not random: actives were taken first. Their share in the collection is about 2.8%.
NPY2 pot ag: NPY-Y2 potentiators or agonists, primary screen, cell-based; Neuropeptide Y receptor type 2 (Homo sapiens), P49146; cells expressing NPY-Y2, potentiator/agonist read-out; activation, % at 3.6 µM; 220,000 compounds, 0.45% hits; in the data active = activation above about 27%;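 note: cells stimulated with NPY near EC25 plus isoproterenol at EC100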
Measles CPE: compounds protecting cells from measles virus cytopathic effect, primary screen, measles RdRp inhibitor project, single point, MLSMR library, absorbance; Measles virus-infected cells, CPE protection; 140,000 compounds, 1.5% hits; protection (pct of control), % at 4 µM; in the data active = protection mostly above about 24%, no sharp cut-off; inactive = mostly below about 26%
MDM2 E3 inh: MDM2-luciferase reporter signal enhancers, primary screen, MDM2 E3 ligase inhibitor project, cell-based, luminescence, 1536-well; cell-based MDM2 ubiquitination luciferase reporter, 2 h; 0 = plate control, 100 = twice control, blank-subtracted; signal enhancement, % at 5 µM; 210,000 compounds, 0.11% hits; AID 1230, 2008;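 active = signal enhancement of 30% or more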;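 note: luminescence tracks abundance of the self-degrading MDM2-luciferase fusion protein; higher signal means inhibition of MDM2 E3 ligase activity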
Target sequence (Q00987 whole entry, looked up, the tested form may be a part): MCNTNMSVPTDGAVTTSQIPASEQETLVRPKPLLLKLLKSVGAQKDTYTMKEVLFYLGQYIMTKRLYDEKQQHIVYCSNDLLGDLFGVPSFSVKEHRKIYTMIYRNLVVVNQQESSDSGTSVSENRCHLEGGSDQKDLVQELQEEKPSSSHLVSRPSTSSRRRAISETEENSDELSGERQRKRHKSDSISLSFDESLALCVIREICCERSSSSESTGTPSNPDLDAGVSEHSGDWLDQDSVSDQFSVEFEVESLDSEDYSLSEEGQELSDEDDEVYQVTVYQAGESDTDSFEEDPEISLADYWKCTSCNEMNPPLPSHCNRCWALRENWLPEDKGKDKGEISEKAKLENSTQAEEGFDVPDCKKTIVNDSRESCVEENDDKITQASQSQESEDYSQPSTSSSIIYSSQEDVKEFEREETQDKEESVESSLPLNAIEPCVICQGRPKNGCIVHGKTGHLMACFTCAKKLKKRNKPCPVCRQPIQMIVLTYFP
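Timing – 2 h compound exposure at 37 °C · Assay system – mammalian cells stably expressing self-ubiquitinating, self-degrading MDM2 E3–luciferase fusion · Amount – 2000 cells seeded into each well · Measure – % luminescence enhancement versus blank-corrected plate control mean · Measured by – SteadyLite luminescence, 15 min reagent step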
NPY-Y1 antag: NPY-Y1 receptor antagonists, primary screen, cell-based; Neuropeptide Y receptor type 1 (Homo sapiens), P25929; HEK293-CNG Y1 cells, membrane potential fluorescence; NPY at EC95, then isoproterenol; inhibition, % at 3.6 µM; 200,000 compounds, 1% hits; AID 1040, 2008;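 active = inhibition above the campaign mean inhibition of all tested compounds plus 3 SD, cut at about 20% in these data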
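Material: HEK293 Y1/CNG channel cell line | Also added: NPY (25 nM), isoproterenol (1 µM), Ro 20-1724 (25 µM) | Compound: One concentration, 3.6 µM, in 0.4% DMSO | Schedule: 3 h dye uptake, 1 h room-temperature compound, 45 min post-isoproterenol | Signal: Membrane-potential fluorescent dye readout | Read-out: % inhibition of NPY effect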
NPY-Y2 antag: NPY-Y2 receptor antagonists, primary screen, cell-based | inhibition, % at 2.7 µM | AID 793, 2007 | Neuropeptide Y receptor type 2 (Homo sapiens), P49146 | 140,000 compounds, 0.99% hits | NPY-Y2 expressing cells, antagonist mode; in the data active = inhibition above about 17%
NPY1 pot ag: NPY-Y1 receptor potentiators or agonists, primary screen, cell-based; Neuropeptide Y receptor type 1 (Homo sapiens), P25929; activation, % at 3.6 µM; AID 1304, 2008; NPY-Y1 expressing cells, potentiator/agonist activation; 220,000 compounds, 0.37% hits; in the data active = activation above about 33%, passing the limit was not always enough;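 note: cells stimulated with NPY at EC10 then isoproterenol at EC100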
NPY-Y2 pot conf: NPY-Y2 potentiators or agonists, confirmation, cell-based; 450 compounds, 20% hits; activation, % at 3.6 µM; shares compounds with NPY2 pot ag; cell-based NPY-Y2 potentiator/agonist assay; in the data active = activation above about 33%
NPY-Y1 counter: NPY-Y1 potentiators or agonists, counter-screen for NPY-Y2 potentiator project, cell-based, fluorescence | shares compounds with NPY2 pot ag | Y1 HEK293-CNG cells, membrane potential fluorescence | activation, % at 3.6 µM | 450 compounds, 20% hits | AID 1651, 2009; in the data active = activation above about 45%;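 note: cells stimulated with submaximal NPY then isoproterenol with phosphodiesterase inhibitor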
NPY-Y1 ag 2: NPY-Y1 direct agonists, selectivity assay for NPY-Y2 potentiator project, cell-based, fluorescence; shares compounds with NPY2 pot ag; 450 compounds, 37% hits; activation, % at 3.6 µM; HEK293 Y1-CNGC, membrane potential fluorescence, agonism;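 active = activation above the mean of DMSO-only control wells plus 3 SD, cut at about 18% in these data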;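 note: cells stimulated with 1 µM isoproterenol plus the PDE inhibitor Ro 20-1724; Y1 agonists lower the membrane potential dye signal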
CNGC inhibitor: CNGC cAMP sensor activity inhibitors, counter-screen for NPY-Y2 potentiator project, cell-based, HEK293-CNG parental, membrane potential fluorescence. shares compounds with NPY2 pot ag. inhibition, % at 3.6 µM. 450 compounds, 32% hits. isoproterenol cAMP. AID 1703, 2009;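 active = inhibition above the control-well mean plus 3 SD of those wells, cut at about 22% in these data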
NPY-Y2 ag 2: NPY-Y2 direct agonists, counter-screen for NPY-Y2 potentiator project, cell-based, fluorescence; shares compounds with NPY2 pot ag; HEK293 Y2/CNGC cells, membrane potential fluorescence, agonist mode; activation, % at 3.6 µM; 450 compounds, 56% hits; AID 1710, 2009;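 active = activation above the mean of solvent-only control wells plus 3 SD, cut at about 10% in these data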;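 note: cells stimulated by isoproterenol with no NPY added so direct agonism is tested; agonism lowers probe fluorescence through less cAMP and CNG channel opening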
Numbers stand for hits; - = inactive; . = no result given.

SMILES	NPY2 pot ag	Measles CPE	MDM2 E3 inh	NPY-Y1 antag	NPY-Y2 antag	NPY1 pot ag	NPY-Y2 pot conf	NPY-Y1 counter	NPY-Y1 ag 2	CNGC inhibitor	NPY-Y2 ag 2
CC1Cc2cc(-c3csc(NC(=O)Cc4cccs4)n3)ccc2N1S(C)(=O)=O (stereo unspecified)	44	102	-	-	-	-	-	-	-	-	-
O=C(/C(N=Nc1cccc([N+](=O)[O-])c1)=C(/O)c1ccc(Br)cc1)C(F)(F)F	41	.	-	.	.	-	-	-	-	-	20
O=C1CC(C2CCCO2)C(=O)N1c1ccc(Cl)c(Cl)c1 (stereo unspecified)	-	.	.	-	.	-	.	.	.	.	.
COc1ccc(OCC(O)CNC(=O)Nc2ccccc2)cc1 (stereo unspecified)	44	.	-	.	.	-	-	-	-	-	-
COc1ccccc1OCCNC(=O)c1cc(F)c(F)cc1Cl	-	-	-	-	-	-	.	.	.	.	.
Cc1ccnc(N/C=C(/NC(=O)c2ccccc2)C(=O)N/N=C\c2ccc(Cl)cc2)n1	-	.	.	.	.	-	.	.	.	.	.
N=c1c(-c2nc3ccccc3[nH]2)cc(C(=O)c2ccco2)nn1-c1ccccc1	38	-	-	-	-	-	83	108	80	73	80
O=C(CCc1ccccc1O)N/N=C/c1ccc(Sc2cccc3cccnc23)o1	37	-	-	-	-	-	-	-	34	22	22
O=Cc1cc(N=Nc2ccccc2Cl)ccc1O	34	.	-	-	.	-	42	51	25	25	39
O=C(N/N=C/c1cccc2cccnc12)c1ccccc1O	38	.	-	.	.	-	-	-	-	-	12
C/C=C/C(=O)N1c2ccc(C)cc2C(C)=CC1(C)C	97	.	.	.	.	-	-	-	-	-	-
Nc1cccc(NP(=O)(c2ccccc2)c2ccccc2)c1	-	.	-	.	.	-	.	.	.	.	.
COc1ccc(S(=O)(=O)N2CCc3ccccc32)cc1C(=O)OCc1nnc(-c2ccccc2)o1	-	-	-	-	-	-	.	.	.	.	.
Cc1ccc(NC(=S)NC2CCCC2)cc1C	-	-	-	-	-	-	.	.	.	.	.
Cc1ccc(C)c(C(C)NC(=O)C2C3CCC(O3)C2C(=O)O)c1 (stereo unspecified)	-	-	-	-	-	-	.	.	.	.	.
O=C(Nc1cccc(S(=O)(=O)Nc2ccc(Cl)cc2)c1)c1ccc(Cl)nc1	46	-	-	-	-	-	-	-	-	-	-
Cc1cc(OCc2nc3ccccc3s2)ccc1N	-	.	-	.	.	-	.	.	.	.	.
Oc1ccccc1N=Nc1ccccc1O	29	.	-	-	.	-	36	46	30	27	43
O=[N+]([O-])c1ccc(Nc2c3ccccc3nc3ccccc23)cc1	31	.	-	-	.	-	47	54	36	41	45
Cc1c(C(C)C)c(=O)n(-c2ccc(S(=O)(=O)NCc3ccccc3)cc2)n1C	35	.	-	-	.	-	-	-	-	-	-
OC(CNc1ccccc1)COc1ccc(OCC(O)CNc2ccccc2)cc1 (stereo unspecified)	37	-	-	-	-	-	43	57	44	44	47
COc1cc(NS(=O)(=O)c2ccc(Br)cc2)c(OC)cc1NC(=O)c1ccco1	-	-	-	-	-	-	.	.	.	.	.
C/C(N)=C(/C#N)C(=O)CSc1nn(-c2ccc(Cl)cc2)c(=S)s1	35	.	-	-	.	-	-	-	-	-	10.0
Cc1ccc(NC(=S)NC(NC(=O)c2ccccc2C)C(Cl)(Cl)Cl)c(C)c1 (stereo unspecified)	-	-	-	-	-	-	.	.	.	.	.
COc1ccc(COC(=O)c2ccc3c(=O)n4c(nc3c2)CCC4)cc1F	59	.	-	.	.	-	-	-	-	-	10
SMILES	NPY2 pot ag	Measles CPE	MDM2 E3 inh	NPY-Y1 antag	NPY-Y2 antag	NPY1 pot ag	NPY-Y2 pot conf	NPY-Y1 counter	NPY-Y1 ag 2	CNGC inhibitor	NPY-Y2 ag 2
O=C(c1ccc(-c2ccc(Cl)cc2Cl)o1)N1CCOCC1	-	.	-	-	.	-	.	.	.	.	.
CCc1c(C)c(C#N)c2nc3ccccc3n2c1N(C)C	101	-	-	-	-	-	-	-	-	-	-
CNC(=O)CCc1[nH]c2ccccc2c1Sc1ccccc1	26	-	-	-	-	-	-	-	-	-	23
C#CCOCCOCCOCCNc1nc(N2CCN(C(=O)[C@H](CCCCN)n3cc([C@@H](N)C(C)CC)nn3)CC2)nc(N2CCN(C(=O)[C@H](Cc3cc4ccccc4[nH]3)n3cc([C@@H](N)CC(C)C)nn3)CC2)n1 (stereo partly specified)	-	.	.	-	.	-	.	.	.	.	.
CSc1nnc(C)c(=O)n1COC(=O)/C=C/c1ccc2c(c1)OCO2	-	.	-	-	.	-	.	.	.	.	.
c1coc(Cn2c(-c3ccco3)nc3ccccc32)c1	-	-	-	-	-	-	.	.	.	.	.
Cc1c([N+](=O)[O-])c(C(=O)Sc2ccc(Br)cc2)nn1C	44	.	-	.	.	-	-	-	-	-	16
[O-]/[N+](=C\c1ccncc1)c1ccc(Br)cc1	57	-	-	-	-	-	-	-	20	-	-
CN1CCN(S(=O)(=O)c2ccc(Oc3ccc(F)c(Cl)c3)nc2)CC1	96	.	-	-	.	-	-	-	-	-	-
CCCNC(=O)CSC1=N/C(=C/c2ccc(F)cc2)C(=O)N1CC	-	-	-	-	-	-	.	.	.	.	.
CC(C)(C)C(=O)CSc1nnc(Nc2ccccc2)s1	-	.	-	-	.	-	.	.	.	.	.
CCn1c(=O)cc(C(F)(F)F)[nH]c1=S	-	.	-	-	.	-	.	.	.	.	.
CCC(C)c1ccc2oc(-c3ccc(NC(=O)c4ncn[nH]4)cc3)nc2c1 (stereo unspecified)	35	-	-	-	-	-	-	-	-	-	-
